Compound activity (PubChem BioAssay)
M1 agonist – M1 muscarinic receptor agonists, primary screen, CHO-M1 cells, Fluo-4 calcium, agonist mode; AID 626, 2007; B-score at 10 µM; 3% of 64,000 active; Muscarinic acetylcholine receptor M1; Fluo-4 calcium fluorescence; active compounds read high;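 active means fluorescence rise, raw or as B-score row- and column-corrected plate score, outside the 99.7% band of its plate's samples, either direction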
D1 allo mod – D1 CRE-luciferase signal change, two-sided – cell-based, HEK293 D1, dopamine EC30, D1 allosteric modulator project, primary screen; D(1A) dopamine receptor (Homo sapiens), P21728; dopamine EC30 potentiation; actives deviate in either direction; 5.9% of 58,000 active; B-score at 10 µM; AID 641, 2007;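 active means luminescence count or its row- and column-corrected plate score outside the 99.7% band of the plate's sample wells, on either side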
Target sequence (P21728 whole entry, looked up): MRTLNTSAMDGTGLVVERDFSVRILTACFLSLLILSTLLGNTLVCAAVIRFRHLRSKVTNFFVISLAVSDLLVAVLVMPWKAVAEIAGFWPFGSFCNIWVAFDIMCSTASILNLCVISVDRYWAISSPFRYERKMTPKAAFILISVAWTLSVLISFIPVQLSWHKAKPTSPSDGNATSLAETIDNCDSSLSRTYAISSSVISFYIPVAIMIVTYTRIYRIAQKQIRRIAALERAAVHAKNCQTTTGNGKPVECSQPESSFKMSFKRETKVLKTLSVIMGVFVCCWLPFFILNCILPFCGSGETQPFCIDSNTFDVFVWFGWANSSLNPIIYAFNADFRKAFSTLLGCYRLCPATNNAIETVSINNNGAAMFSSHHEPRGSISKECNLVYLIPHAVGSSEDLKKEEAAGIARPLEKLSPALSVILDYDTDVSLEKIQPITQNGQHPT
BAP1 inh – inhibitors of BAP1 deubiquitinase, primary screen, biochemical, Ub-AMC fluorescence, kinetic; Ubiquitin carboxyl-terminal hydrolase BAP1 (Homo sapiens), Q92560; recombinant BAP1, Ub-AMC hydrolysis fluorescence kinetic; active compounds read low; calls only at 20 µM; 0.48% of 72,000 active;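 active means activity remaining at or below 50% of control, provided the compound also passes the data quality filters; inactive means the rest, including low values that fail the filters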;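 further: 100% = DMSO wells rate and 0% = substrate alone blank rate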
hDAT+cocaine – changed hDAT dopamine uptake under cocaine IC80, either direction, primary screen, cocaine antagonist project, cell-based, LLC-PK1 hDAT, [14C]-dopamine uptake, MLSMR | LLC-PK1 hDAT cells, [14C]-dopamine uptake with cocaine IC80; actives deviate in either direction | 1.3% of 110,000 active | B-score at 10 µM | Sodium-dependent dopamine transporter (Homo sapiens), Q01959;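 active means Z score or B-score, a plate-position-corrected score, falls beyond the plate's 99.7% confidence bounds, in either direction; inactive means both scores lie inside the 99.7% bounds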;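 further: scored against the spread of the other compound wells on the same plate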
M1 antag – antagonists of rat M1 muscarinic receptor. Muscarinic acetylcholine receptor M1 (Rattus norvegicus), P08482. CHO-M1 cells, Fluo-4 calcium, ACh EC80 antagonist mode; active compounds read low. B-score at 10 µM. 3.4% of 64,000 active. AID 628, 2007;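 active means calcium fluorescence response, raw or row-and-column corrected B-score, differing from the plate sample mean either way at a set confidence level, mostly lower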
HEK293 NFkB inh – inhibitors of PMA/ionomycin-induced NF-kB reporter, primary screen, antigen receptor NF-kB inhibitor project, cell-based, HEK-293 luciferase reporter, luminescence; inhibition, % at 3 µM; HEK-293 NF-kB luciferase reporter; 0.21% of 62,000 active;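 active means inhibition above the mean of all tested compounds plus 3 SD, cut at about 40% in these data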;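 further: 0% = stimulated DMSO wells and 100% = 10 µM reference inhibitor 5653914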
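Signal: luciferase luminescence; Material: HEK-293 cells with stable firefly luciferase reporter driven by four HIV NF-kB elements; Probe or stimulus: PMA with ionomycin; Replication: tested once; Times: 1 h compound pretreatment, then 16 h stimulation at 37 °C, 5% CO2; Benchmarks: DMSO and 10 µM reference inhibitor; Evaluation: per-plate % inhibition versus controls.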
An asterisk follows results filed as active. This is a sample that favours compounds with a hit; in the whole collection about 7.2% have one here.

For Nc1ccccc1Nc1c([N+](=O)[O-])c(=O)oc2ccccc12 the results were BAP1 inh inactive.
Screening CC(C)CNC(=O)COC(=O)c1ccc(Cl)c(S(N)(=O)=O)c1 returned hDAT+cocaine 0.21.
Screening CCC(=O)NC(c1ccccc1)c1ccc2cccnc2c1O (stereo not given) returned BAP1 inh inactive.
For Cn1c(NC(=O)c2ccco2)cc(=O)n(C)c1=O the results were M1 agonist 0.43, D1 allo mod 0.16, BAP1 inh inactive, hDAT+cocaine 7.9*, M1 antag -0.93 and HEK293 NFkB inh 11.
`Cc1cccc(NC(=O)c2nc[nH]c2C(=O)N[C@@H](CC(C)C)C(=O)OC(C)(C)C)c1` gave hDAT+cocaine 2.7*.
Screening C#CCOC(=O)c1ccccc1C(=O)n1nnc2ccccc21 returned M1 agonist -2.3*, D1 allo mod -0.52, BAP1 inh inactive, hDAT+cocaine -0.056, M1 antag 0.34 and HEK293 NFkB inh 11.
O=C(COc1cccc(C(F)(F)F)c1)Nc1ncc(Cc2cccc(C(F)(F)F)c2)s1 was read as BAP1 inh inactive.
`N#CC1=C(N)C(C#N)(C#N)C(c2cccnc2)C2CC(c3ccccc3)CC=C12` (stereo not given) gave hDAT+cocaine 0.78.
For Cn1c(NC(=O)c2ccccc2)cc(=O)n(C)c1=O the results were M1 agonist 0.46, D1 allo mod 0.24, BAP1 inh inactive, hDAT+cocaine -0.0081, M1 antag 1 and HEK293 NFkB inh 11.
`COc1ccc(C(=O)OCCNC(=O)c2cccnc2)cc1OC` gave BAP1 inh inactive.
Screening CCN(CC)C(=O)CSc1nc(N)c2c3c(sc2n1)CC(C)CC3 (stereo not given) returned hDAT+cocaine 2.1*.
Screening O=C(COc1cccc(Br)c1)Nc1ccc(SC(F)F)cc1 returned BAP1 inh inactive.
Cc1nnc2n(Cc3ccccc3)c(=O)c3c4c(sc3n12)CCCC4 was read as M1 agonist 0.035, D1 allo mod 6.3*, BAP1 inh inactive, M1 antag -0.68 and HEK293 NFkB inh 10.
`CCOC(=O)c1ccccc1NC(=O)c1ccc2c(=O)n3c(nc2c1)CCCCC3` gave M1 agonist -0.69, D1 allo mod 2.3, BAP1 inh inactive, hDAT+cocaine 0.12, M1 antag -0.64 and HEK293 NFkB inh 10.
Screening CCOC(=O)c1sc(=S)n(C)c1N returned M1 agonist 0.26, D1 allo mod 4.5*, BAP1 inh inactive, hDAT+cocaine 0.027, M1 antag -0.56 and HEK293 NFkB inh 8.
For CCCOc1cccc(C(=O)Nc2ccc(NC(=O)c3ccc(Br)cc3)cc2)c1 the results were BAP1 inh inactive.
Screening CCC(C)[C@H](NC(=O)N1CCN(c2cccc(C(F)(F)F)c2)CC1)C(=O)OC (stereo not given in full) returned hDAT+cocaine 3.2*.
O=C(c1ccco1)N1CCN(C(=O)c2cccc3c2C(=O)N(C2CCCCC2)C3)CC1 was read as D1 allo mod -3.4*, BAP1 inh inactive and HEK293 NFkB inh 5.
Screening CC(C)OC(=O)CSc1nc2cccnc2n1-c1ccc(F)cc1 returned hDAT+cocaine 0.68.
